Source: ChEMBL document CHEMBL1149278, “Synthesis and structure-activity relationship studies for hydantoins and analogues as voltage-gated sodium channel ligands” (J Med Chem, 2004)

Experiment: Displacement of [3H]BTX-B from voltage gated sodium channel in rat cerebral cortex synaptoneurosomes
Type: tissue-based
Summary of the method: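 Rat cerebral cortex synaptoneurosomes (~1 mg protein), stored frozen at –70 °C, thawed and resuspended in HEPES incubation buffer. […] Filtration assay; nonspecific binding defined with 300 μM veratridine. Triplicates, DPH control run alongside. IC50 by Probit analysis, using only points with 10–90% inhibition.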

| IC50 | Compound |
| --- | --- |
| > 200 µM | CCC1(c2ccccc2)NC(=O)NC1=O (stereo not given) |
| > 500 µM | CCC1(c2ccccc2)NC(=O)N(S(C)(=O)=O)C1=O (stereo not given) |
| 300 µM | CCCCCCCC(N)(C(=O)O)c1ccccc1 (stereo not given) |
| 178 µM | CCCCCC(O)(C(N)=O)c1ccccc1 (stereo not given) |
| 274 µM | CCCCCCCCCC(N)(C(=O)O)c1ccccc1 (stereo not given) |
| 4.3 µM | CCC(OCCCc1ccccc1)(C(=O)NCCCc1ccccc1)c1ccccc1 (stereo not given) |
| 6.5 µM | CCCCCCCCCC(O)(C(N)=O)c1ccccc1 (stereo not given) |
| 4.5 µM | O=C1NC(c2ccccc2)(c2ccccc2)C(=O)N1CN1CCN(C(c2ccccc2)c2ccccc2)CC1 |
| 448 µM | CCCC1(c2ccccc2)OC(=O)NC1=O (stereo not given) |
| 112 µM | CCCCCC1(c2ccccc2)NC(=O)N(S(C)(=O)=O)C1=O (stereo not given) |
| 84 µM | CCCCCCCCCC(O)(C(=O)O)c1ccccc1 (stereo not given) |
| 51 µM | CCC1(c2ccccc2)NC(=O)N(S(=O)(=O)c2ccc(C)cc2)C1=O (stereo not given) |
| > 500 µM | CCCCCCCC(O)(C(=O)O)c1ccccc1 (stereo not given) |
| > 500 µM | CCC(O)(C(N)=O)c1ccccc1 (stereo not given) |
| 1.1 µM | CCC1(c2ccccc2)NC(=O)N(CCN2CCN(C(c3ccccc3)c3ccccc3)CC2)C1=O (stereo not given) |
| 0.22 µM | O=C1NC(c2ccccc2)(c2ccccc2)C(=O)N1CCN1CCN(C(c2ccccc2)c2ccccc2)CC1 |
| 6.3 µM | CC(O)(C(=O)N1CCN(C(c2ccccc2)c2ccccc2)CC1)c1ccccc1 (stereo not given) |
| > 500 µM | CCC(O)(C(=O)O)c1ccccc1 (stereo not given) |
| 5 µM | CCCCCC(O)(C(=O)NCCc1ccccc1)c1ccccc1 (stereo not given) |
| 2.5 µM | CCCCCC(O)(C(=O)NCCCc1ccccc1)c1ccccc1 (stereo not given) |
| 2.2 µM | CCCCCCCC1(c2ccccc2)NC(=O)N(CN2CCN(C(c3ccccc3)c3ccccc3)CC2)C1=O (stereo not given) |
| > 500 µM | CCC(N)(C(=O)O)c1ccccc1 (stereo not given) |
| > 500 µM | CCCCCC(N)(C(=O)O)c1ccccc1 (stereo not given) |
| > 500 µM | CCCC(O)(C(=O)O)c1ccccc1 (stereo not given) |

| IC50 | Compound |
| --- | --- |
| > 500 µM | CCCCCC(O)(C(=O)O)c1ccccc1 (stereo not given) |
| 9 µM | CCCCCCCC(O)(C(N)=O)c1ccccc1 (stereo not given) |
| 39 µM | CCCCCC1(c2ccccc2)NC(=O)NC1=O (stereo not given) |
| 162 µM | CCCC1(c2ccccc2)NC(=O)NC1=O (stereo not given) |
| 6.9 µM | CCCCCC1(c2ccccc2)NC(=O)N(Cc2ccccc2)C1=O (stereo not given) |
| 35 µM | CCC(O)(C(=O)NCCC(c1ccccc1)c1ccccc1)c1ccccc1 (stereo not given) |
| 1.3 µM | CCCCCC1(c2ccccc2)NC(=O)N(CN2CCN(C(c3ccccc3)c3ccccc3)CC2)C1=O (stereo not given) |
| 5.1 µM | CCCCCCCCCC1(c2ccccc2)NC(=O)N(Cc2ccccc2)C1=O (stereo not given) |
| 112 µM | CCCCCC1(c2ccccc2)OC(=O)NC1=O (stereo not given) |
| 3.3 µM | CCC1(c2ccccc2)NC(=O)N(CN2CCN(C(c3ccccc3)c3ccccc3)CC2)C1=O (stereo not given) |
| 30 µM | CCCCCCCC1(c2ccccc2)OC(=O)NC1=O (stereo not given) |
| 13 µM | CCCCCCCC1(c2ccccc2)NC(=O)N(S(C)(=O)=O)C1=O (stereo not given) |
| 30 µM | CCC(O)(C(=O)NCCc1ccccc1)c1ccccc1 (stereo not given) |
| 8.2 µM | CCC(O)(C(=O)NCCCc1ccccc1)c1ccccc1 (stereo not given) |
| 11 µM | CCCCCCCCCC1(c2ccccc2)NC(=O)N(S(C)(=O)=O)C1=O (stereo not given) |
| 11 µM | CCCCCCCCCC1(c2ccccc2)OC(=O)NC1=O (stereo not given) |
| 103 µM | CCCCC1(c2ccccc2)NC(=O)NC1=O (stereo not given) |
| 5 µM | CCCCCCCCCC1(c2ccccc2)NC(=O)NC1=O (stereo not given) |
| 500 µM | CCCC1(c2ccccc2)NC(=O)N(S(C)(=O)=O)C1=O (stereo not given) |
| 5 µM | CCCCCCCC1(c2ccccc2)NC(=O)NC1=O (stereo not given) |
| 4.8 µM | CCCCCC(O)(C(=O)N1CCN(C(c2ccccc2)c2ccccc2)CC1)c1ccccc1 (stereo not given) |
| 500 µM | CCCC(O)(C(N)=O)c1ccccc1 (stereo not given) |
| 5.3 µM | CCCCCC(O)(C(=O)NCCC(c1ccccc1)c1ccccc1)c1ccccc1 (stereo not given) |
| > 500 µM | CC(O)(C(N)=O)c1ccccc1 (stereo not given) [ATROLACTAMIDE] |

| Compound | IC50 |
| --- | --- |
| CCOC(=O)C(O)(CC)c1ccccc1 (stereo not given) | > 200 µM |
| CCCCCCCC(O)(C(=O)OCC)c1ccccc1 (stereo not given) | 36 µM |
